Measured values as given in PubChem BioAssay AID493160 (Sanford-Burnham Center for Chemical Genomics, 2011).
Out of some 340,000 compounds screened, about 540 (0.16%) were called active. The sample holds actives, similar compounds and a random draw of the others, so the mix is not that of the screen.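 Rule for the calls: active = inhibition above about 35% when tested at 20 µM (limit read from the data); inactive = the rest.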

The molecules below were run against Hexokinase HKDC1 (Homo sapiens) (UniProt Q2TB90) (assay: HKDC1 hexokinase inhibitors, primary screen, biochemical, fluorescence, uHTS (AID 493160;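 note: plate controls were DMSO wells with enzyme for no effect and DMSO wells lacking enzyme for full effect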)). Settings: recombinant HKDC1, G6PDH/diaphorase resazurin coupled fluorescence; at 20 µM; hits give high values.
Procedure, shortened: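 Test system: HK5 enzyme. Quantity: 5 µg/mL HK5 final. Reagent: glucose and ATP substrates. Schedule: 90 min reaction incubation at room temperature, dark. Technique: resazurin-to-resorufin fluorescence via G6PDH and diaphorase coupling, 525/613 nm. Control set: DMSO wells with and without enzyme mix.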

Sequence of Hexokinase HKDC1 (Homo sapiens) (Q2TB90 whole entry, looked up): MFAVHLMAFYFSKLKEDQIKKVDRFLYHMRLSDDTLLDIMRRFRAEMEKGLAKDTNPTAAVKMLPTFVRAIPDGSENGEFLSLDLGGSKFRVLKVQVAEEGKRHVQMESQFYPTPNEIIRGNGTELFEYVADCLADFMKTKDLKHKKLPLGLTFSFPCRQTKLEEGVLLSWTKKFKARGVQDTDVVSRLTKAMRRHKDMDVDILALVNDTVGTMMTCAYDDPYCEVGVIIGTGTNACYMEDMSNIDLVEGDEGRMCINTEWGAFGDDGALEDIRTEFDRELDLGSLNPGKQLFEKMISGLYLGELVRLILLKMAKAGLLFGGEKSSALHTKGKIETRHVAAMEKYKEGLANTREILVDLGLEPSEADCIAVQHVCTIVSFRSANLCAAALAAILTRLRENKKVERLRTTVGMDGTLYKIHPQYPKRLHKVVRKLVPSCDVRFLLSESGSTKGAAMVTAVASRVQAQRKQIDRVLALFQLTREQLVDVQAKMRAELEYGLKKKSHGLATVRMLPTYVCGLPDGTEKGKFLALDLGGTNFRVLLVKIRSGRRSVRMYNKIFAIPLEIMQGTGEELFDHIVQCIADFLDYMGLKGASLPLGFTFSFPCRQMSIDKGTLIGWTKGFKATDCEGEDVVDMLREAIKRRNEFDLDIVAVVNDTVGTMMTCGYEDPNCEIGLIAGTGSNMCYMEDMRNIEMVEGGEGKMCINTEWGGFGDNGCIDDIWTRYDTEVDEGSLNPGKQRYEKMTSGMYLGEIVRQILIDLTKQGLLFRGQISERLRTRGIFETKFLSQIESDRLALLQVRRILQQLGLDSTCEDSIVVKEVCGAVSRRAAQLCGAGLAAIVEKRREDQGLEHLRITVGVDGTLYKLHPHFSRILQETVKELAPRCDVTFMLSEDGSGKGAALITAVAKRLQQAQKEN

inhibition, inactive:
O=C1C(=O)N(CC2COc3ccccc3O2)c2ccccc21 (centres undefined) 19.1%, C=CCNC(=O)c1cc2nc(C3CC3)cc(C(F)F)n2n1 14%, COc1ccc2c(c1)C(SCC(=O)NCc1ccccc1)CC(C)(C)O2 (centres undefined) 3.48%, CCN(C[C@H]1N[C@@](Cc2ccccc2)(C(=O)OC)[C@H]2C(=O)N(Cc3ccccc3)C(=O)[C@@H]12)C(=O)c1ccc(C)cc1 -6.61%, O=C(/C=C(O)/C=C/c1ccc(O)cc1)/C=C/c1ccc(O)cc1 5.34%, Cc1cc(Cl)ccc1NC(=S)N1CCC(C(N)=O)(N2CCCCC2)CC1 -7.07%, COc1ccc(CCNC(=O)C(Sc2ccccn2)c2ccccc2)cc1OC (centres undefined) -5.11%, O=C(NC(=O)c1ccccc1)Nc1ccccc1O 2.6%, O=C(COc1ccccc1)Nc1cc2c3c(c1)CC(=O)N3CCC2 -4.21%, COc1ccc(N(CC(=O)N/N=C/c2cccs2)S(=O)(=O)c2ccc(OC)c(OC)c2)cc1 -10.3%, O=C(O)CCn1cc(/C=C/C(=O)c2ccc(Cl)cc2)c(-c2cccc(Br)c2)n1 17.1%, Cc1noc(/C=C/c2ccco2)c1S(=O)(=O)N1CCC(C(=O)Nc2ccc(Cl)cn2)CC1 -6%, COc1ccc(N2CCN(C(=O)C3CCN(C(=O)c4ccccc4Cl)CC3)CC2)cc1 -1.69%, O=Cc1cn(-c2ccccc2)nc1-c1ccccn1 -7.78%, COc1cc(Cl)c(C)cc1NC(=O)CSc1nnc(CN2CCCC2)o1 -4.86%, COc1cc(CO)ccc1OCC(=O)Nc1cccc2ccccc12 -1.93%, COc1ccc2[nH]c3c(c2c1)CCN1C(=O)C(CC(=O)NCc2cccc(C(F)(F)F)c2)C[C@H](C(=O)N2CCOCC2)[C@@]31C (some centres undefined) 5.85%, CN(C)c1ccc(C(=S)N2CCN(C(=S)Nc3ccc(Cl)cc3)CC2)cc1 7.9%, CCc1[nH]nc(C(=O)N2CCCC(CNS(=O)(=O)c3cccs3)C2)c1C (centres undefined) -4.96%, Cc1ccsc1C(=O)OCC(=O)c1cc(C)n(CC2CCCO2)c1C (centres undefined) 1.95%, CC1CC(C)CN(C(=O)CSc2nnc(CSc3ncccn3)n2C)C1 (centres undefined) -4.12%, Cc1ccc(CN2CCNC(=O)C2CC(=O)NCc2csc(C(C)C)n2)cc1 (centres undefined) -3.03%, O=C(c1cccnc1)N(Cc1ccccc1)C(=O)c1cccnc1 -5.95%, C/C=C/c1ccc(OCC(=O)NNC(=O)CN(C)S(=O)(=O)c2ccc(C)cc2)c(OC)c1 0.23%, O=C(COC(=O)c1ccccc1NC(=O)c1ccco1)Nc1ccc2c(c1)OC(F)(F)O2 -9.13%, CCOc1cc(NC(=S)NCCCN(C)C)c(OCC)cc1NC(=O)C1CC1 -8.33%, CCOC(=O)c1ccc2c(c1)nc(SCC(=O)NC(C)C)n2CC -4.33%, Cc1cc2cc3c(N)[nH]nc3nc2cc1C 1.11%, Cc1ccnc(SCC(=O)Nc2cccc(S(=O)(=O)N3CCOCC3)c2)n1 0.74%, COc1ccc(CNC(=O)CCN2C(=O)c3ccccc3C2=O)cc1 0.43%, Cc1cc(=O)[nH]c2nnnn12 7.5%, COc1ccccc1CNS(=O)(=O)c1ccc(C)cc1 -4.09%, O=C(CSc1ccc(-c2ccco2)nn1)NCc1ccc2c(c1)OCO2 -3.81%, Cc1cccc(-n2c(SCC(=O)Nc3cccc(S(=O)(=O)NC4=NCCCCC4)c3)nc3ccccc3c2=O)c1C 1.69%, O=C1Nc2cc(C(=O)N3CCC(N4CCCCC4)CC3)ccc2S/C1=C\c1ccccc1 -1.91%, O=C(/C=C/c1cccc(C(F)(F)F)c1)N1CCN(c2ccccn2)CC1 3.47%, CC1(C)OC(=O)C(=CSc2ccc(C(C)(C)C)cc2)C(=O)O1 -2.23%, COc1ccc(NC(=O)CCC(=O)Nc2cc(OC)c(NC(=O)c3ccco3)cc2OC)c(OC)c1 1.97%, Cn1nc(C(F)(F)F)cc1-c1ccc(/C=C(\C#N)C(=O)c2cccc(C(F)(F)F)c2)s1 13.8%, CCN(CC)C(=O)CSc1nc2ccccc2n1CC(=O)N1CCN(c2ccccc2OC)CC1 -2.34%, CCCCN1C(=O)CCC(C(=O)O)C1c1ccc(OC)cc1 (centres undefined) 7.8%, N#Cc1ccc(C2N=C(c3ccccc3)NO2)cc1 (centres undefined) 0.41%, COCCN(C(=O)CSCc1ccc(C)cc1)c1c(N)n(CC(C)C)c(=O)[nH]c1=O -4.58%, O=c1[nH]n2c(-c3ccccc3)nc(O)c2c2ccccc12 -18.8%, Cc1ccc(CNC(=O)CCNS(=O)(=O)c2cccc3nonc23)cc1 10.6%, COc1ccc(CN(Cc2ccc(OC)cc2)C(=O)c2cccs2)cc1 1.52%, COc1ccc(CCNc2nc3ccc(C)cc3n3cnnc23)cc1OC 8.2%, COc1ccccc1CNC(=O)[C@@H]1CCCN1C(=O)[C@@H]1Cc2ccccc2CN1C(=O)OC(C)(C)C 3.72%, Cc1onc(-c2ccc(Cl)cc2)c1-c1ccnn1S(=O)(=O)c1ccc(Cl)cc1 0.4%, CC(CNC(=O)c1ccc(N)cc1)NC(=O)c1ccc(N)cc1 (centres undefined) -6.68%, CCCCn1nnnc1NCc1cc(OC)c(OC)c(OC)c1 10.4%, S=C(Nc1cccc(Br)c1)N1CCn2cccc2C1c1cccnc1 (centres undefined) 4.07%, CC(=O)c1c(C)[nH]c(C(=O)COC(=O)c2cccc(S(=O)(=O)N(C)c3ccccc3)c2)c1C 16.7%, CC[C@@]1(C(=O)OC)N[C@H](CN(C)C(C)=O)[C@@H]2C(=O)N(C)C(=O)[C@@H]21 -5.2%, Cc1cc(Cl)c2oc(C(=O)N3CCC(O)(c4ccccc4)CC3)c(C)c2c1 -1.23%, CCS(=O)(=O)N1Cc2ccccc2CC1C(=O)Nc1ccc(OC)cc1OC (centres undefined) -2.83%, O=C1C(=O)N(CCCN2CCOCC2)C(c2ccc([N+](=O)[O-])cc2)/C1=C(\O)c1ccc2c(c1)OCCO2 (centres undefined) -4.72%, COC(=O)[C@H](Cc1ccccc1)NC(=O)Nc1ccc(S(N)(=O)=O)cc1 1.79%, O=C(Nc1cc(-c2nn(CC(=O)N3CCCCC3)c(=O)c3ccccc23)ccc1N1CCOCC1)c1ccc(Cl)cc1 -2.81%, COc1ccc(CCN2CNc3c(c(=O)n(C)c(=O)n3C)C2)cc1OC 6.26%, CC(C)N(Cc1nnc(-c2ccccc2Br)o1)C(=O)c1cc(Cl)nc2ccccc12 0.82%, C/C(=N\NC(=O)COc1ccc(C)cc1[N+](=O)[O-])c1ccc2c(c1)OCCO2 2.16%, O=S(=O)(NN=C1CCCCCCC1)c1ccc(Br)cc1 3.73%, CCCN(CC(=O)Nc1ccccc1C)C(=O)c1ccc(OCC(=O)N2CCOCC2)c(OCC)c1 -2.45%, CCCCCC1CC(COc2ccccc2)OC1=O (centres undefined) -1.3%, O=c1oc2ccccc2c(=O)c2ccccc12 -8.91%, O=C(CC1NCCc2ccccc21)Nc1cccc(Cl)c1 (centres undefined) 8.29%, COc1ccccc1N(C(=O)Cn1nnc2ccccc21)C(C(=O)NCc1ccco1)c1ccc(C)o1 (centres undefined) -6.23%, CCn1c(SCC(=O)Nc2cc(C)ccc2C)nnc1-c1cnccn1 2.21%, O=C(C1CCN(S(=O)(=O)c2cnc[nH]2)CC1)N1CCN(Cc2ccc3c(c2)OCO3)CC1 0.71%, COc1cc2c3c(c1)/C(=C1/SC(=S)NC1=O)C(=O)N3C(C)(C)C=C2C -4.38%, O=C(CSc1cccc[n+]1[O-])c1ccc(-c2ccccc2)cc1 -4.64%, CCCCN(C(=O)c1ccc2ccccc2c1)c1c(N)n(CCCC)c(=O)[nH]c1=O -1.92%, Cc1cc(C)c(S(=O)(=O)N2CCOCC2)cc1C -10.1%, C=CCN(Cc1nc(-c2cc(OC)c3c(c2)OCO3)oc1C)C1CCS(=O)(=O)C1 (centres undefined) -3.24%, CCCCc1nc(SCC(=O)Nc2nnc(C(C)C)s2)n[nH]1 -4.74%, CCCC(=O)N1CCC(CCC(=O)NC2CC2)CC1 -4.77%, COCCNC(=O)c1ccc(-n2c(SCc3cccnc3)nc3ccccc3c2=O)cc1 -1.32%, CC1CCCC(NC(=O)COC(=O)[C@@H]2CC(O)CN2S(=O)(=O)c2ccc3c(c2)OCCO3)C1C (some centres undefined) -2.96%, O=[N+]([O-])c1ccc(N2CCN(c3ccc(F)cc3)CC2)cn1 3.5%

inhibition, active:
CCC(=C/c1sc2ccc3ccccc3c2[n+]1C)/C=C1\Sc2ccc3ccccc3c2N1C 45%, COc1ccc(C(CCN(Cc2ccc(OC)c(OC)c2)C(=O)CCl)c2ccccc2)cc1 (centres undefined) 35.4%, O=C(NC1=CC(=O)c2ccccc2C1=O)c1ccccc1 54.1%, COc1ccc2c(c1)c(=Cc1ccc(N(C)C)cc1)c1cc(-c3ccccc3)[n+](C)n12 43.2%, O=C(c1cccnc1)N(c1cc2sc(=O)oc2c2ccccc12)S(=O)(=O)c1ccccc1 38.2%, CCCc1nc2oc3c(OCC)ncnc3c2c2c1COC(C)(C)C2 37.7%, CC(C)(C)Nc1c(N)c(=O)oc2ccccc12 44.6%, O=c1[nH]c2ccccc2n2c(-c3ccccc3)nnc12 46.7%, COc1ccc(N(CC(=O)N/N=C/c2cccc3c2OCCO3)S(=O)(=O)c2ccc(NC(C)=O)cc2)cc1 38.1%
